Converted amounts (≈) assume the structure as drawn.
Assays:
[1] = Aqueous solubility in pH 7.4 PBS buffer by UV-Visible spectrophotometric method; type: physicochemical
Method in brief: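 Solubility determined in 0.1 M PBS, pH 7.4, by UV-visible spectrophotometry.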

[2] = biological target: Epidermal growth factor receptor (Homo sapiens, UniProt P00533); assay: Inhibition of recombinant human GST-tagged EGFR (668 to 1210 residues) expressed in baculovirus expression system using Poly(Glu,Tyr)4:1 as substrate after 1 hr by ELISA
[3] = biological target: Epidermal growth factor receptor (Homo sapiens, UniProt P00533, L858R/T790M); assay: Inhibition of recombinant human GST-tagged EGFR L858R/T790M double mutant expressed in baculovirus expression system using Poly(Glu,Tyr)4:1 as substrate after 1 hr by ELISA
A-431 = assay: Cytotoxicity against human A431 cells harboring wild type EGFR assessed as reduction in cell viability after 72 hrs by SRB assay; type: cell-based; conditions: A-431, 72 h
Method in brief: (§1)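 Cell growth inhibition measured by sulforhodamine B colorimetric assay in H1975 (EGFR L858R/T790M) and A431 (overexpressed wild-type EGFR) cells; IC50 values are means ± SD of at least three independent determinations. Selectivity is taken as the A431:H1975 IC50 ratio.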

NCI-H1975 = assay: Antiproliferative activity against human NCI-H1975 cells harboring EGFR L858R/T790M double mutant after 72 hrs by SRB assay; type: functional, cell-based; conditions: NCI-H1975, 72 h; method in brief: as §1
Homo sapiens [4] = species: Homo sapiens; assay: Selectivity ratio of IC50 for recombinant human GST-tagged EGFR (668 to 1210 residues) expressed in baculovirus expression system to IC50 for recombinant human GST-tagged EGFR L858R/T790M double mutant expressed in baculovirus expression system
Method in brief: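 ELISA-based EGFR tyrosine kinase assay run on wild-type and L858R/T790M enzymes. IC50 values come from at least three independent determinations, reported as means ± SD. Selectivity is the wild-type IC50 divided by the L858R/T790M IC50.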

Homo sapiens [5] = species: Homo sapiens; assay: Selectivity index, ratio of IC50 for human A431 cells harboring wild type EGFR to IC50 for human NCI-H1975 cells harboring EGFR L858R/T790M double mutant; method in brief: as §1

Epidermal growth factor receptor (Homo sapiens, UniProt P00533, L858R/T790M), sequence (P00533 25-1210 T790M/L858R limits assumed): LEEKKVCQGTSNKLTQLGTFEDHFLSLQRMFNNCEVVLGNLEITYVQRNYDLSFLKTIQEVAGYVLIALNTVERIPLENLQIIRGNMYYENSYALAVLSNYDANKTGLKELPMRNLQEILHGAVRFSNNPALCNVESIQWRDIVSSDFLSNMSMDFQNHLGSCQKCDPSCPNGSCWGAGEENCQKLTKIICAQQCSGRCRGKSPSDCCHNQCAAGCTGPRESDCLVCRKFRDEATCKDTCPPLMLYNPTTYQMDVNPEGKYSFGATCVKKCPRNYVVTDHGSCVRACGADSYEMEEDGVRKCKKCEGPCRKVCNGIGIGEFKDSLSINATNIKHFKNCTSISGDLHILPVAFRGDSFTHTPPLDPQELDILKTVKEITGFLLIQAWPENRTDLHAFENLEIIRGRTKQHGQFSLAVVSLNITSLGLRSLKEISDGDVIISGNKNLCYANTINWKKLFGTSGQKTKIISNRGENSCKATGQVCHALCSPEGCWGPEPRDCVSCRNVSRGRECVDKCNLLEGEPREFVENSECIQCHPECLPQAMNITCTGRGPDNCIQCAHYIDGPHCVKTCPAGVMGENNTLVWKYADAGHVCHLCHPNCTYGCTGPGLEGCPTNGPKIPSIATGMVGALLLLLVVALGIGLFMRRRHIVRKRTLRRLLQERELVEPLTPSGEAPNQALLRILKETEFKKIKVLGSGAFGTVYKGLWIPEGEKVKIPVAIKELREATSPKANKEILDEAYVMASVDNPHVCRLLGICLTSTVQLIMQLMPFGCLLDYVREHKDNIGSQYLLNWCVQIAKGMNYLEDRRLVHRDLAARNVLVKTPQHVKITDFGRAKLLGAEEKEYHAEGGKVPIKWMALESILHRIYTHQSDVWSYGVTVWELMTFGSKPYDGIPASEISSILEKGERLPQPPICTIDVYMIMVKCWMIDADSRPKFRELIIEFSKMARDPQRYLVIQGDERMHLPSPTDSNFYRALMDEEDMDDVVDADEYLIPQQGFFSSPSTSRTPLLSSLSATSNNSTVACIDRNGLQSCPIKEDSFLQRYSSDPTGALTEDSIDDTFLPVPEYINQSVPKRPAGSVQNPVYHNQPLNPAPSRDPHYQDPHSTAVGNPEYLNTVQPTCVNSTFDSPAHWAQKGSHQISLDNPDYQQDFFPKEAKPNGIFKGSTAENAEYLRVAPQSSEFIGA
Epidermal growth factor receptor (Homo sapiens, UniProt P00533), sequence (P00533 whole entry, the tested form may be a part): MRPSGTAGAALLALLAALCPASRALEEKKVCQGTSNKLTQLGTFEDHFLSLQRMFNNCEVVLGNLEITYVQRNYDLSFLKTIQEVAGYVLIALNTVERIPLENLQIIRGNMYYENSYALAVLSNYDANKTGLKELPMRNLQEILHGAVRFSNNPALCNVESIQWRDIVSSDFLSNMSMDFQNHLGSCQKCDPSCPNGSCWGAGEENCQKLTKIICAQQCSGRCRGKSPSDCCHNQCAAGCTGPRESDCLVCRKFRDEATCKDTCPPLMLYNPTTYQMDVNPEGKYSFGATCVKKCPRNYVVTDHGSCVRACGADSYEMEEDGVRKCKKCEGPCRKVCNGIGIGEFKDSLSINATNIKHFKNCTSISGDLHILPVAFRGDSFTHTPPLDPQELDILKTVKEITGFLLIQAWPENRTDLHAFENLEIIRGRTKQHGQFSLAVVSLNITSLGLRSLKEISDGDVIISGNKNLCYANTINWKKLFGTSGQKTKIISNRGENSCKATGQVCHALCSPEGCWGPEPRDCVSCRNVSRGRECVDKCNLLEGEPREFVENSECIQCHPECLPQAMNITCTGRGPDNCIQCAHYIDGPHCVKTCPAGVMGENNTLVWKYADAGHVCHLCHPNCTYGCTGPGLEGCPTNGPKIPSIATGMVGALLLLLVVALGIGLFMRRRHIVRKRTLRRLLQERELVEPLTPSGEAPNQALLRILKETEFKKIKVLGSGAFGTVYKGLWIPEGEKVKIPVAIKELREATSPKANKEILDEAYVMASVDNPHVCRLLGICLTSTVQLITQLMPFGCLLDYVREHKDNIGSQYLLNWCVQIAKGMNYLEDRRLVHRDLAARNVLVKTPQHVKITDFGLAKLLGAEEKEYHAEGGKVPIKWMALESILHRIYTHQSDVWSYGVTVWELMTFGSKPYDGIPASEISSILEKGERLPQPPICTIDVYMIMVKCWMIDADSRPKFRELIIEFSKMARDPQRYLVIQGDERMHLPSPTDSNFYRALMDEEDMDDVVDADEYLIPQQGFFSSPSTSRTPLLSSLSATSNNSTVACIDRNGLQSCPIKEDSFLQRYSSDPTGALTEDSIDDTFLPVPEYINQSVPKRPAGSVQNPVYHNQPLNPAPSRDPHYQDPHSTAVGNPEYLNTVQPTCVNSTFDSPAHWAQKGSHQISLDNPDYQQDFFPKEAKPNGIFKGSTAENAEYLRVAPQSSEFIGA

Row | Structure (SMILES) | solubility [1] [µg/mL] | IC50 [2] [µM] | IC50 [3] [µM] | IC50 (A-431) [µM] | IC50 (NCI-H1975) [µM] | Ratio IC50 (Homo sapiens [4]) | Ratio IC50 (Homo sapiens [5])
1 | C=CC(=O)Nc1cccc(-n2c(=O)n(C)c(=O)c3cnc(Nc4ccccc4)nc32)c1 | < 10 | 0.082 | 0.068 | > 10 | 9.26 | 1.2 | –
2 | C=CC(=O)Nc1cccc(-n2c(=O)n(C)c(=O)c3cnc(Nc4ccc(N5CCN(C(C)=O)CC5)cc4OC)nc32)c1 | < 10 | 0.18 | 0.046 | > 10 | > 10 | 3.9 | –
3 | C=CC(=O)Nc1cccc(-n2c(=O)n(Cc3ccccc3)c(=O)c3cnc(Nc4ccc(N5CCC(N(C)C)CC5)cc4OC)nc32)c1 | 137 (≈ 212 µM) | 0.0012 | 0.0019 | 3.3 | 0.278 | 0.6 | 12
4 | C=CC(=O)Nc1cccc(-n2c(=O)n(C)c(=O)c3cnc(Nc4ccc(N5CCC(N(C)C)CC5)cc4OC)nc32)c1 | 531 (≈ 931 µM) | – | – | 3.89 | 0.23 | – | –
5 | C=CC(=O)Nc1cccc(-n2c(=O)n(C(C)C)c(=O)c3cnc(Nc4ccc(N5CCN(C)CC5)c(OC)c4)nc32)c1 | 309 (≈ 541 µM) | 0.119 | 0.0068 | 1.05 | 0.037 | 18 | 28
6 | C=CC(=O)Nc1cccc(-n2c(=O)n(CC)c(=O)c3cnc(Nc4ccc(N5CCC(N(C)C)CC5)cc4OC)nc32)c1 | 229 (≈ 392 µM) | 0.111 | 0.0025 | > 10 | 0.175 | 44 | –
7 | C=CC(=O)Nc1cccc(-n2c(=O)n(CCCc3ccccc3)c(=O)c3cnc(Nc4ccc(N5CCC(N(C)C)CC5)cc4OC)nc32)c1 | 104 (≈ 154 µM) | 0.0038 | 0.0014 | 1.46 | 0.358 | 2.7 | 4.1
8 | C=CC(=O)Nc1cccc(-n2c(=O)n(C)c(=O)c3cnc(Nc4ccc(N5CCOCC5)cc4OC)nc32)c1 | 61 (≈ 115 µM) | 0.341 | 0.07 | > 10 | > 10 | 4.9 | –
9 | C=CC(=O)Nc1cccc(-n2c(=O)n(C(C)C)c(=O)c3cnc(Nc4ccc(N(C)CCN(C)C)cc4OC)nc32)c1 | 1050 (≈ 1840 µM) | 0.121 | 0.016 | 1.95 | 0.138 | 7.6 | 14
10 | C=CC(=O)Nc1cccc(Nc2nc(Nc3ccc(N4CCN(C(C)=O)CC4)cc3OC)ncc2C(F)(F)F)c1 [ROCILETINIB] | – | – | – | 0.641 | 0.031 | – | –
11 | C=CC(=O)Nc1cccc(-n2c(=O)n(C(C)C)c(=O)c3cnc(Nc4ccc(N5CCC(N6CCN(C)CC6)CC5)cc4OC)nc32)c1 | 121 (≈ 185 µM) | 0.24 | 0.014 | 1.39 | 0.154 | 17 | 9
12 | C=CC(=O)Nc1cccc(-n2c(=O)n(C(C)C)c(=O)c3cnc(Nc4ccc(N5CCC(N(C)C)CC5)cc4OC)nc32)c1 | 176 (≈ 294 µM) | 0.02 | 0.0008 | > 10 | 0.05 | 25 | –
13 | C=CC(=O)Nc1cccc(-n2c(=O)n(C(C)C)c(=O)c3cnc(Nc4ccc(N5CCN(C)CC5)c(C)c4)nc32)c1 | 280 (≈ 505 µM) | 0.034 | 0.001 | 0.954 | 0.024 | 34 | 40
14 | C=CC(=O)Nc1cccc(-n2c(=O)n(CCC)c(=O)c3cnc(Nc4ccc(N5CCC(N(C)C)CC5)cc4OC)nc32)c1 | 184 (≈ 307 µM) | 0.013 | 0.0004 | 4.13 | 0.06 | 33 | 69
15 | C=CC(=O)Nc1cccc(-n2c(=O)n(C(C)C)c(=O)c3cnc(Nc4ccc(OCCN(C)C)cc4OC)nc32)c1 | 647 (≈ 1160 µM) | 0.227 | 0.115 | 3.6 | 0.099 | 2 | 36
16 | C=CC(=O)Nc1cccc(-n2c(=O)n(CCc3ccccc3)c(=O)c3cnc(Nc4ccc(N5CCC(N(C)C)CC5)cc4OC)nc32)c1 | 99 (≈ 150 µM) | 0.0007 | 0.001 | 2.04 | 0.189 | 0.7 | 11
17 | C=CC(=O)Nc1cccc(-n2c(=O)n(C)c(=O)c3cnc(Nc4ccc(N5CCSCC5)cc4OC)nc32)c1 | 45 (≈ 82.5 µM) | 0.314 | 0.091 | 8.37 | 0.573 | 3.5 | 15
